# Source: publication PMC7688529 (British Journal of Clinical Pharmacology, 2020)
# Read-outs that look alike come from different tables or passages of the source.
# Columns and labels:
# [1] = type: in vivo, human; settings: for CVw of AUC0‐t / CVw of AUC0‐∞ / CVw of Cmax: intrasubject coefficient of variation; for Tmax: median (range)
# Method in brief: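 Healthy subjects; randomized crossover; single oral fasted dose of the 10 mg/40 mg macitentan/tadalafil FDC vs a free combination with US-sourced tadalafil; evaluated per group. Fluids withheld 1 h pre- to 1 h post-dose; observation 216–288 h. Macitentan/ACT-132577 by LC-MS/MS after acetonitrile/ethanol protein precipitation; tadalafil by LC-MS/MS after tert-butyl methyl ether extraction. Geometric mean ratios with 90% CI and intrasubject variability from a mixed-effects model.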
# [2] = Stability in human plasma samples; type: physicochemical
# [3] = type: in vivo, human; settings: for Ratio of geometric means (treatment A/B; 90% CI) of AUC0‐t / Ratio of geometric means (treatment A/B; 90% CI) of AUC0‐∞ / Ratio of geometric means (treatment A/B; 90% CI) of Cmax: FDC‐2 vs free combination (EU‐sourced tadalafil); for CVw of AUC0‐t / CVw of AUC0‐∞ / CVw of Cmax: FDC‐2 vs free combination, intrasubject coefficient of variation; for AUC / Cmax / half-life: geometric mean (95% CI); for Cmax: Treatment A FDC (FDC‐2, 10 mg/40 mg), single dose, fasted, healthy subjects
# Method in brief: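 Healthy subjects randomized to A/B or B/A. Single oral dose: 10 mg/40 mg FDC, or macitentan 10 mg plus 2 × 20 mg EU-sourced tadalafil. Fasted ≥10 h pre- to 4 h post-dose. Blood (K3EDTA) from predose to 216 h; spun ~1500 g, 10 min, 4 ± 2°C; stored ≤ −75°C, light-protected. LC-MS/MS with isotope-labelled standards. Geometric mean ratios (90% CI) and CVw from mixed-effects model.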
# [4] = Study AC‐077‐101: safety and tolerability evaluation; type: in vivo, human; settings: both studies AC‐077‐101 and AC‐077‐103; administered as FDC product or as a free combination
# [5] = Group 1, FDC‐1 vs free combination (US‐sourced tadalafil)
# [6] = Group 1, FDC‐1 vs free combination
# [7] = Group 2, FDC‐2 vs free combination (US‐sourced tadalafil)
# [8] = Group 2, FDC‐2 vs free combination
# [9] = human, plasma, oral, Group 1, Treatment A FDC‐1 (macitentan/tadalafil 10 mg/40 mg), single dose, fasted, healthy subjects, geometric mean (95% CI)
# [10] = human, plasma, oral, Group 2, Treatment B free combination (US‐sourced tadalafil), geometric mean (95% CI)
# [11] = human, plasma, oral, t1/2, Group 1, Treatment A FDC‐1, geometric mean (95% CI)
# [12] = human, plasma, oral, t1/2, Group 1, Treatment B free combination (US‐sourced tadalafil), geometric mean (95% CI)
# [13] = human, plasma, oral, t1/2, Group 2, Treatment A FDC‐2, geometric mean (95% CI)
# [14] = human, plasma, oral, t1/2, Group 2, Treatment B free combination (US‐sourced tadalafil), geometric mean (95% CI)
# [15] = human, plasma, oral, tmax, Group 1, Treatment A FDC‐1
# [16] = human, plasma, oral, tmax, Group 1, Treatment B free combination (US‐sourced tadalafil)
# [17] = human, plasma, oral, tmax, Group 2, Treatment A FDC‐2
# [18] = human, plasma, oral, tmax, Group 2, Treatment B free combination (US‐sourced tadalafil)
# [19] = Treatment B free combination (EU‐sourced tadalafil), median (range)
# [20] = human, plasma, oral, t1/2, Treatment A FDC (FDC‐2)
# [21] = human, plasma, oral, t1/2, Treatment B free combination (EU‐sourced tadalafil)
smiles,measurement,setting,value
"CCCNS(=O)(=O)Nc1ncnc(OCCOc2ncc(Br)cn2)c1-c1ccc(Br)cc1 [Macitentan, macitentan]",Geometric means ratio (treatment A/B; 90% CI) of AUC0‐t,[1]; [5],"0.9815 (0.9527, 1.0113)"
same,Geometric means ratio (treatment A/B; 90% CI) of AUC0‐∞,[1]; [5],"0.9818 (0.9537, 1.0109)"
same,Geometric means ratio (treatment A/B; 90% CI) of Cmax,[1]; [5],"1.0045 (0.9631, 1.0478)"
same,CVw of AUC0‐t,[1]; [6],9.54%
same,CVw of AUC0‐∞,[1]; [6],9.31%
same,CVw of Cmax,[1]; [6],13.50%
same,AUC higher after FDC‐2 than after free combination,[1]; Group 2,approximately 10%
same,Cmax higher after FDC‐2 than after free combination,[1]; Group 2,approximately 19%
same,Geometric means ratio (treatment A/B; 90% CI) of AUC0‐t,[1]; [7],"1.1014 (1.0652, 1.1389)"
same,Geometric means ratio (treatment A/B; 90% CI) of AUC0‐∞,[1]; [7],"1.0981 (1.0641, 1.1332)"
same,Geometric means ratio (treatment A/B; 90% CI) of Cmax,[1]; [7],"1.1901 (1.1374, 1.2451)"
same,CVw of AUC0‐t,[1]; [8],10.80%
same,CVw of AUC0‐∞,[1]; [8],10.16%
same,CVw of Cmax,[1]; [8],14.64%
same,AUC,"[1]; human, plasma, oral, AUC0‐t, Group 1, Treatment A FDC‐1, geometric mean (95% CI)",4320 ng·h/mL
same,AUC,"[1]; human, plasma, oral, AUC0‐t, Group 1, Treatment B free combination (US‐sourced tadalafil), geometric mean (95% CI)",4400 ng·h/mL
same,AUC,"[1]; human, plasma, oral, AUC0‐t, Group 2, Treatment A FDC‐2, geometric mean (95% CI)",4740 ng·h/mL
same,AUC,"[1]; human, plasma, oral, AUC0‐t, Group 2, Treatment B free combination (US‐sourced tadalafil), geometric mean (95% CI)",4300 ng·h/mL
same,AUC,"[1]; human, plasma, oral, AUC0‐∞, Group 1, Treatment A FDC‐1, geometric mean (95% CI)",4430 ng·h/mL
same,AUC,"[1]; human, plasma, oral, AUC0‐∞, Group 1, Treatment B free combination (US‐sourced tadalafil), geometric mean (95% CI)",4510 ng·h/mL
same,AUC,"[1]; human, plasma, oral, AUC0‐∞, Group 2, Treatment A FDC‐2, geometric mean (95% CI)",4830 ng·h/mL
same,AUC,"[1]; human, plasma, oral, AUC0‐∞, Group 2, Treatment B free combination (US‐sourced tadalafil), geometric mean (95% CI)",4390 ng·h/mL
same,Cmax,[1]; [9],169 ng/mL
same,Cmax,[1]; [10],163 ng/mL
same,half-life,[1]; [11],13.8 h
same,half-life,[1]; [12],14 h
same,half-life,[1]; [13],13.8 h
same,half-life,[1]; [14],14.4 h
same,Tmax,[1]; [15],9 h
same,Tmax,[1]; [16],9 h
same,Tmax,[1]; [17],9 h
same,Tmax,[1]; [18],9 h
same,stability in plasma samples at room‐temperature,[2],at least 3 days
same,"stability in plasma samples, freeze/thaw cycles",[2],at least 3 freeze/thaw cycles
same,"stability in plasma samples, storage at −20°C",[2],≥ 36 months
same,Ratio of geometric means (treatment A/B; 90% CI) of AUC0‐t,[3],"1.0038 (0.9677, 1.0413)"
same,Ratio of geometric means (treatment A/B; 90% CI) of AUC0‐∞,[3],"1.0015 (0.9675, 1.0367)"
same,Ratio of geometric means (treatment A/B; 90% CI) of Cmax,[3],"1.0608 (1.0014, 1.1238)"
same,CVw of AUC0‐t,[3],8.94%
same,CVw of AUC0‐∞,[3],8.42%
same,CVw of Cmax,[3],14.10%
same,Tmax,[3]; [19],9.00 (4.2–24.0) h
same,Tmax,"[3]; human, plasma, oral",9 h
same,AUC,"[3]; human, plasma, oral, AUC0‐t, Treatment A FDC (FDC‐2)",5810 ng·h/mL
same,AUC,"[3]; human, plasma, oral, AUC0‐t, Treatment B free combination (EU‐sourced tadalafil)",5790 ng·h/mL
same,AUC,"[3]; human, plasma, oral, AUC0‐∞, Treatment A FDC (FDC‐2)",5890 ng·h/mL
same,AUC,"[3]; human, plasma, oral, AUC0‐∞, Treatment B free combination (EU‐sourced tadalafil)",5880 ng·h/mL
same,Cmax,"[3]; human, plasma, oral",175 ng/mL
same,half-life,[3]; [20],16.1 h
same,half-life,[3]; [21],16.1 h
same,tolerability,[4],well tolerated
"CN1CC(=O)N2[C@H](c3ccc4c(c3)OCO4)c3[nH]c4ccccc4c3C[C@@H]2C1=O [Tadalafil, tadalafil]",lower bound of the 90% CI of the geometric mean ratio of Cmax,"[1]; FDC‐1 vs free combination, bioequivalence limits 0.8000–1.2500",0.7167
same,AUC lower after FDC‐1 than after free combination,[1]; Group 1,~8%
same,Cmax lower after FDC‐1 than after free combination,[1]; Group 1,approximately 24%
same,Geometric means ratio (treatment A/B; 90% CI) of AUC0‐t,[1]; [5],"0.9151 (0.8687, 0.9639)"
same,Geometric means ratio (treatment A/B; 90% CI) of AUC0‐∞,[1]; [5],"0.9172 (0.8707, 0.9662)"
same,Geometric means ratio (treatment A/B; 90% CI) of Cmax,[1]; [5],"0.7588 (0.7167, 0.8034)"
same,CVw of AUC0‐t,[1]; [6],16.71%
same,CVw of AUC0‐∞,[1]; [6],16.70%
same,CVw of Cmax,[1]; [6],18.38%
same,t1/2,"[1]; Group 1, Treatment B free combination (US‐sourced tadalafil), geometric mean (95% CI)","18.066 (16.472, 19.815) h"
same,Tmax,"[1]; Group 1, Treatment B free combination (US‐sourced tadalafil)",3.00 (1.0–5.0) h
same,Geometric means ratio (treatment A/B; 90% CI) of AUC0‐t,[1]; [7],"0.9764 (0.9293, 1.0259)"
same,Geometric means ratio (treatment A/B; 90% CI) of AUC0‐∞,[1]; [7],"0.9765 (0.9293, 1.0260)"
same,Geometric means ratio (treatment A/B; 90% CI) of Cmax,[1]; [7],"0.9576 (0.9063, 1.0118)"
same,CVw of AUC0‐t,[1]; [8],16.01%
same,CVw of AUC0‐∞,[1]; [8],16.02%
same,CVw of Cmax,[1]; [8],17.86%
same,Cmax,[1]; [9],385 ng/mL
same,Cmax,[1]; [10],490 ng/mL
same,half-life,[1]; [11],18.4 h
same,half-life,[1]; [13],18.1 h
same,half-life,[1]; [14],18.5 h
same,Tmax,[1]; [15],4 h
same,Tmax,[1]; [16],~3 h
same,Tmax,[1]; [17],3 h
same,Tmax,[1]; [18],3 h
same,stability in plasma samples at room‐temperature,[2],at least 6 hours
same,"stability in plasma samples, freeze/thaw cycles",[2],≥ 3 freeze/thaw cycles
same,Ratio of geometric means (treatment A/B; 90% CI) of AUC0‐t,[3],"1.0040 (0.9584, 1.0517)"
same,Ratio of geometric means (treatment A/B; 90% CI) of AUC0‐∞,[3],"1.0047 (0.9591, 1.0525)"
same,Ratio of geometric means (treatment A/B; 90% CI) of Cmax,[3],"0.9015 (0.8413, 0.9661)"
same,CVw of AUC0‐t,[3],11.35%
same,CVw of AUC0‐∞,[3],11.34%
same,CVw of Cmax,[3],16.96%
same,Tmax,[3]; [19],1.75 (1.0–5.0) h
same,Cmax,"[3]; human, plasma, oral",539 ng/mL
same,half-life,[3]; [20],23.3 h
same,half-life,[3]; [21],22.6 h
same,Tmax,"[3]; human, plasma, oral, tmax, Treatment A FDC (FDC‐2), median (range)",2 h
same,tolerability,[4],well tolerated
NS(=O)(=O)Nc1ncnc(OCCOc2ncc(Br)cn2)c1-c1ccc(Br)cc1 [ACT‐132577],Geometric means ratio (treatment A/B; 90% CI) of AUC0‐t,[1]; [5],"0.9826(0.9550, 1.0110)"
same,Geometric means ratio (treatment A/B; 90% CI) of AUC0‐∞,[1]; [5],"0.9836(0.9572, 1.0107)"
same,Geometric means ratio (treatment A/B; 90% CI) of Cmax,[1]; [5],"0.9935 (0.9616, 1.0264)"
same,CVw of AUC0‐t,[1]; [6],9.03%
same,CVw of AUC0‐∞,[1]; [6],8.61%
same,CVw of Cmax,[1]; [6],10.32%
same,AUC higher after FDC‐2 than after free combination,[1]; Group 2,~9%
same,Cmax higher after FDC‐2 than after free combination,[1]; Group 2,approximately 10%
same,Geometric means ratio (treatment A/B; 90% CI) of AUC0‐t,[1]; [7],"1.0925 (1.0545, 1.1319)"
same,Geometric means ratio (treatment A/B; 90% CI) of AUC0‐∞,[1]; [7],"1.0884 (1.0502, 1.1281)"
same,Geometric means ratio (treatment A/B; 90% CI) of Cmax,[1]; [7],"1.0983 (1.0470, 1.1520)"
same,CVw of AUC0‐t,[1]; [8],11.20%
same,CVw of AUC0‐∞,[1]; [8],11.31%
same,CVw of Cmax,[1]; [8],15.15%
same,Cmax,[1]; [9],158 ng/mL
same,Cmax,[1]; [10],150 ng/mL
same,half-life,[1]; [12],48.5 h
same,half-life,[1]; [13],50.5 h
same,half-life,[1]; [14],50.3 h
same,Tmax,[1]; [15],48 h
same,Tmax,[1]; [16],48 h
same,Tmax,[1]; [17],48 h
same,Tmax,[1]; [18],48 h
same,stability in plasma samples at room‐temperature,[2],at least 3 days
same,"stability in plasma samples, freeze/thaw cycles",[2],at least 3 freeze/thaw cycles
same,"stability in plasma samples, storage at −20°C",[2],≥ 36 months
same,Ratio of geometric means (treatment A/B; 90% CI) of AUC0‐t,[3],"0.9970 (0.9651, 1.0300)"
same,Ratio of geometric means (treatment A/B; 90% CI) of AUC0‐∞,[3],"0.9936 (0.9619, 1.0264)"
same,Ratio of geometric means (treatment A/B; 90% CI) of Cmax,[3],"1.0198 (0.9819, 1.0591)"
same,CVw of AUC0‐t,[3],7.93%
same,CVw of AUC0‐∞,[3],7.91%
same,CVw of Cmax,[3],9.24%
same,Tmax,[3]; [19],48.00 (24.0–72.1) h
same,Tmax,"[3]; human, plasma, oral",48 h
same,Cmax,"[3]; human, plasma, oral",163 ng/mL
same,half-life,[3]; [20],49.4 h
same,half-life,[3]; [21],50.4 h
